The target in assay [1] is Telomerase reverse transcriptase (Homo sapiens, UniProt O14746). The experiment in a line: Inhibition of telomerase activity from human A2780 cells. It counts as functional, cell-based. Summed up: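 TRAP assay with A2780 protein extract, Bradford-quantified. ACX primer (1 µM) and Taq added, 33 PCR cycles. Products on 10% PAGE with SYBR Green I, quantified by gel scanning against a no-protein or heat-inactivated control. Result reported as telEC50.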

The next assay deals with Nucleic Acid. Description: Ratio of binding constant of compound binding to human quadruplex DNA over that of duplex DNA. It counts as nucleic-acid assay. In outline:
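Streptavidin-chip SPR (BIAcore 2000/3000) with biotinylated quadruplex or -AATT- duplex DNA loaded at 25 nM. Run in HEPES buffer pH 7.4 (0.20 M KCl, 3 mM EDTA, P20) at 25 °C. Steady-state RU from sensorgram plateaus, flow 10–30 µL/min, plotted against free compound concentration to fit binding constants. Value is the ratio of quadruplex to duplex constants.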

Assay [2] relates to MCF7. The experiment in a line: Cytotoxicity in human MCF7 cells by SRB assay. It counts as functional, cell-based. Background: In SRB staining, fixed cells bind dye roughly in proportion to their protein.
A further assay has as its system IMR-90. The experiment in a line: Cytotoxicity in human IMR90 cells by SRB assay. Format: functional, cell-based.
The target of assay [3] is DNA polymerase I, thermostable (Thermus aquaticus) (UniProt P19821). The experiment in a line: Inhibition of TAQ polymerase activity at 2 uM. In outline:
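PCR with TS forward primer, NT reverse primer (0.5 µM), TSNT template (200 pM), 1 mM MgCl₂, 20 µM dNTPs and 1.25 U Taq, plus compound. Run: 92 °C 2 min, then 33 cycles of 92/52/72 °C. 36 bp product resolved on 10% polyacrylamide gel, stained with SYBR Green I.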

For assay [4], the system named is MCF7. Description: Increase in senescence in MCF7 cells by staining with SA-beta-Gal at 1 uM. It counts as functional, cell-based. The conditions noted are these: Homo sapiens. In outline:
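MCF7 cells in DMEM, counted and reseeded on day 1, treated that day and re-dosed on day 4 each week, over 4 weeks. Weekly, 1 × 10⁵ cells seeded with compound for about 24 h, then fixed and stained with X-gal solution (citrate/phosphate pH 6.0, ferro/ferricyanide) overnight at 37 °C. Blue cells counted by light microscopy as percentage of total versus vehicle control.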

Calls of active or inactive are those of the source. The calls are words filed in the database; no cut-off is given here.

Sequence of DNA polymerase I, thermostable (Thermus aquaticus) (P19821 whole entry): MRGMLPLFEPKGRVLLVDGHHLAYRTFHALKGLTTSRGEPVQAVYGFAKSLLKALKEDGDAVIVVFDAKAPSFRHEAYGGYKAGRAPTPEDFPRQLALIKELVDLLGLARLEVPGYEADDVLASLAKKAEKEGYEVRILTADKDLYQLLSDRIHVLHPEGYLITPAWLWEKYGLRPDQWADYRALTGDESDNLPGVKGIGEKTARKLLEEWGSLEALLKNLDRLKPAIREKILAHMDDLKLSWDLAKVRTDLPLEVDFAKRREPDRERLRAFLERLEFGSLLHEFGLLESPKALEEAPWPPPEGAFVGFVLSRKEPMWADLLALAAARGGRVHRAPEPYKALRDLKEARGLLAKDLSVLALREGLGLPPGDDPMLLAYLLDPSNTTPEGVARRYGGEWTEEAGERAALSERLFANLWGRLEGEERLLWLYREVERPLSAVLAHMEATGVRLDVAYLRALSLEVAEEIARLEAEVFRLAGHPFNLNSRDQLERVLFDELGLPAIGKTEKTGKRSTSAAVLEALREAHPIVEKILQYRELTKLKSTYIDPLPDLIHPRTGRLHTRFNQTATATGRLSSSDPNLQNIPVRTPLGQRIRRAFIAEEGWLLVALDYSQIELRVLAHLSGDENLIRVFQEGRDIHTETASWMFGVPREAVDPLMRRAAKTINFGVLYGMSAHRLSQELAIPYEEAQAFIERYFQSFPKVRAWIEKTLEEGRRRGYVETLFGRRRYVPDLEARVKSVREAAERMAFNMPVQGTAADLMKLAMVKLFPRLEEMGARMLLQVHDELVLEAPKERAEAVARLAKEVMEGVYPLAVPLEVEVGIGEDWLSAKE
Sequence of Telomerase reverse transcriptase (O14746 whole entry): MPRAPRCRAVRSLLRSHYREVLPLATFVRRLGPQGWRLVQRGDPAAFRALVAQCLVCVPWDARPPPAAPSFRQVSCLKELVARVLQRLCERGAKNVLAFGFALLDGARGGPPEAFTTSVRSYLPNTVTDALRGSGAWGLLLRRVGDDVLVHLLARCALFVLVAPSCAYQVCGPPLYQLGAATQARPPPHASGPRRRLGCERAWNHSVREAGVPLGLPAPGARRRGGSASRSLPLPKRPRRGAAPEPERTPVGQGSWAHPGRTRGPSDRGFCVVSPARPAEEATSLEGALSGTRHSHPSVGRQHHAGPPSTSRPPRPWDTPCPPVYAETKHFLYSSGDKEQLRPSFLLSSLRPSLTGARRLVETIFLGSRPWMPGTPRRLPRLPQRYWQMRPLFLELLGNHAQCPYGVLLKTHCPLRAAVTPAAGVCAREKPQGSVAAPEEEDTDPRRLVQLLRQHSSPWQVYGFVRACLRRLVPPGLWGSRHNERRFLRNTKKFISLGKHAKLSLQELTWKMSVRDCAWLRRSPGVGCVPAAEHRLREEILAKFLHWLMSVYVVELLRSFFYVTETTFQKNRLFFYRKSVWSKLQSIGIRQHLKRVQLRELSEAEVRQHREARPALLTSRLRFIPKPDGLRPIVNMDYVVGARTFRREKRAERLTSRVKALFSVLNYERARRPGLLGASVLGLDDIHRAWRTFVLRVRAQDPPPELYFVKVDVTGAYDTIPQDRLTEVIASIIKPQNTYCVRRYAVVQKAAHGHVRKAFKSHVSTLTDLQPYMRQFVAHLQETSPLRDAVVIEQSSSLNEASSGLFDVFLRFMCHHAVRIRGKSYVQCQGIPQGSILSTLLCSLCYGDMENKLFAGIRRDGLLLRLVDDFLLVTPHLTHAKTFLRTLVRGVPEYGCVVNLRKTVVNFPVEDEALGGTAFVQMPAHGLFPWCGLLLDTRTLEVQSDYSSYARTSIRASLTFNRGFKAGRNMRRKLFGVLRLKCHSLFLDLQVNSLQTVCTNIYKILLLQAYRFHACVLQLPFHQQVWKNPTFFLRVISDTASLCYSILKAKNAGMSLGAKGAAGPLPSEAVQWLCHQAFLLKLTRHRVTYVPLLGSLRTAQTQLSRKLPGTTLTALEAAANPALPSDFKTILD

As for `O=C(CCN1CCCC1)Nc1ccc(Nc2c3ccccc3nc3ccccc23)cc1`, the EC50 (as a rule, the concentration that produces a half-maximal response) in assay [1] was above 20 µM.
As for `O=C(CCCN1CCCC1)Nc1ccc(Nc2c3ccc(NC(=O)CCN4CCCC4)cc3nc3cc(NC(=O)CCN4CCCC4)ccc23)cc1`, in the assay with Nucleic Acid, the Ratio was found to be 12.8. The compound further displayed a concentration giving a half-maximal response (EC50) in assay [1] of 0.117 µM. The IC50 in the assay with MCF7 [2] and in the assay on IMR-90 was above 25 µM each time.
Turning to `O=C(CCCCCN1CCCC1)Nc1ccc2c(Nc3ccc(NC(=O)CCN4CCCC4)cc3)c3ccc(NC(=O)CCCCCN4CCCC4)cc3nc2c1`, the Ratio in the assay with Nucleic Acid came to 72. The compound further displayed a half-maximal effective concentration (EC50) in assay [1] of 0.146 µM. In addition, the IC50 with MCF7 [2] and in the assay on IMR-90 was above 25 µM in each case.
As to `CN(C)c1ccc(Nc2c3ccc(NC(=O)CCCCN4CCCC4)cc3nc3cc(NC(=O)CCCCN4CCCC4)ccc23)cc1`, the Ratio with Nucleic Acid was determined as 4.5. The compound further gave a concentration for a half-maximal effect (EC50) in assay [1] of 1.93 µM. For the same compound, the half-maximal inhibitory concentration (IC50) with MCF7 [2] and in the assay on IMR-90 was above 25 µM throughout. In assay [3], the inhibition (in general, how much of the control response was suppressed) was below 25%.
Consider `CN(C)c1ccc(Nc2c3ccc(NC(=O)CCCN4CCCC4)cc3nc3cc(NC(=O)CCCN4CCCC4)ccc23)cc1`, for which, in the assay with Nucleic Acid, the Ratio worked out at 48. The midpoint of the response in assay [1], the EC50, lay at 0.099 µM. For the same compound, the IC50 (in general, the concentration at which inhibition is half-maximal) in the assay on MCF7 [2] was 8.75 µM; in the assay with IMR-90, above 25 µM. The same compound had an inhibition in assay [3] below 25%. Moreover, the outcome in the assay with MCF7 [4] was Active.
Regarding `O=C(CCCN1CCCC1)Nc1ccc2c(Nc3ccc(NC(=O)CCN4CCCC4)cc3)c3ccc(NC(=O)CCCN4CCCC4)cc3nc2c1`, the Ratio with Nucleic Acid amounted to 0.6. In assay [1], this compound showed a concentration for a half-maximal effect (EC50) of 0.326 µM. Also, the IC50 in the assay with MCF7 [2] and with IMR-90 was above 25 µM each time.
For the compound `O=C(CCCCN1CCCC1)Nc1ccc2c(Nc3ccc(NC(=O)CCN4CCCC4)cc3)c3ccc(NC(=O)CCCCN4CCCC4)cc3nc2c1`, in the assay on Nucleic Acid, the Ratio stood at 1.6. This compound also returned a concentration giving a half-maximal response (EC50) in assay [1] of 0.255 µM. Besides, the IC50 with MCF7 [2] and in the assay on IMR-90 was above 25 µM each time.
As for `O=C(CN1CCCC1)Nc1ccc2cc3ccc(NC(=O)CN4CCCC4)cc3nc2c1`, the Ratio in the assay with Nucleic Acid was found to be 1.2. A half-maximal response in assay [1] (EC50) required 5.2 µM.
For the compound `O=C(CCN1CCCC1)Nc1ccc(Nc2c3ccc(NC(=O)CCN4CCCC4)cc3nc3cc(NC(=O)CCN4CCCC4)ccc23)cc1`, the Ratio in the assay with Nucleic Acid turned out to be 29. Further, the EC50 in assay [1] was 0.067 µM. Besides, the IC50 in the assay on MCF7 [2] and in the assay with IMR-90 was above 25 µM each time.
In the case of `CN(C)c1ccc(Nc2c3ccc(NC(=O)CCN4CCCC4)cc3nc3cc(NC(=O)CCN4CCCC4)ccc23)cc1`, the Ratio in the assay with Nucleic Acid amounted to 31. In assay [3], this compound came in with an inhibition below 25%. The same compound returned an IC50 in the assay on IMR-90 above 25 µM.
As for `CN(C)c1ccc(Nc2c3ccc(NC(=O)CCCCCN4CCCC4)cc3nc3cc(NC(=O)CCCCCN4CCCC4)ccc23)cc1`, in the assay on Nucleic Acid, the Ratio amounted to 5.8. The same compound yielded an EC50 in assay [1] of 6.91 µM. Besides, the IC50 in the assay on MCF7 [2] and in the assay on IMR-90 was above 25 µM in each case. Besides, the inhibition in assay [3] was below 25%.
Consider `O=C(CCN1CCCC1)Nc1ccc2c(Nc3ccc(NC(=O)CN4CCCC4)cc3)c3ccc(NC(=O)CCN4CCCC4)cc3nc2c1`, for which the Ratio in the assay with Nucleic Acid worked out at 10.9. In assay [1], this compound returned an EC50 of 0.167 µM. For the same compound, the IC50 with MCF7 [2] and with IMR-90 was above 25 µM in each case.

(Values after ChEMBL document CHEMBL1147736, “Trisubstituted acridines as G-quadruplex telomere targeting agents. Effects of extensions of the 3,6- and 9-side chains on quadruplex binding, telomerase activity, and cell proliferation” (J Med Chem, 2006).)
